Values after ≈ are worked out from the molar mass of the structure shown.
Key:
Format in all cases: functional
Candida albicans = test: microbe, parasite or virus in culture
Staphylococcus aureus [1] = test: Antibacterial activity against methicillin-resistant Staphylococcus aureus isolate after 18 to 24 hrs by tube dilution method
Outline: (§1)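 Two-fold broth tube dilution in Mueller–Hinton broth. Strains kept on Mueller–Hinton agar for 24 h at 37 °C. Colonies suspended in sterile water and adjusted to 0.5 McFarland, giving a final inoculum of about 10⁵ CFU/mL. Compounds dissolved in 12.5% DMSO at 200 µg/mL and serially diluted to 0.19 µg/mL. Incubated 18–24 h at 37 °C. MIC taken as the last tube with no growth.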

Bacillus subtilis = test: Antibacterial activity against Bacillus subtilis 6633 after 18 to 24 hrs by tube dilution method
Outline: (§2)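 Tube dilution broth MIC in Mueller–Hinton broth. Strains were maintained on Mueller–Hinton agar for 24 h at 37 °C. Colonies were suspended in sterile water, adjusted to 0.5 McFarland, and added to give about 10⁵ CFU/mL final. Compounds were dissolved in 12.5% DMSO and serially diluted two-fold. Tubes were incubated 18–24 h at 37 °C. MIC was taken as the last tube with no growth.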

Escherichia coli = test: Antibacterial activity against Escherichia coli 25922 after 18 to 24 hrs by tube dilution method; conditions: ATCC25922
Outline: as §2

Staphylococcus aureus [2] = test: Antibacterial activity against Staphylococcus aureus ATCC 25923 after 18 to 24 hrs by tube dilution method
Outline: as §1

Staphylococcus aureus [3] = test: Antibacterial activity against methicillin-resistant Staphylococcus aureus […] after 18 to 24 hrs by tube dilution method
Outline: as §1

Structure (SMILES)	MIC (Candida albicans)	MIC (Staphylococcus aureus [1])	MIC (Bacillus subtilis)	MIC (Escherichia coli)	MIC (Staphylococcus aureus [2])	MIC (Staphylococcus aureus [3])
Clc1ccc(COC(Cn2ccnc2)c2ccc(Cl)cc2Cl)c(Cl)c1 (configuration not stated) [MICONAZOLE]	3.12 µg/mL (≈ 7.5 µM)					
Fc1ccc(CNc2ncnc3c2ncn3C2CCCC2)c(F)c1	25 µg/mL (≈ 75.9 µM)	50 µg/mL (≈ 152 µM)	50 µg/mL (≈ 152 µM)	50 µg/mL (≈ 152 µM)	50 µg/mL (≈ 152 µM)	50 µg/mL (≈ 152 µM)
Clc1ccc(CO/N=C(\Cn2ccnc2)c2ccc(Cl)cc2Cl)c(Cl)c1 [OXICONAZOLE]	6.25 µg/mL (≈ 14.6 µM)					
Clc1ccc(CNc2ncnc3c2ncn3C2CCCC2)c(Cl)c1	6.25 µg/mL (≈ 17.3 µM)	50 µg/mL (≈ 138 µM)	25 µg/mL (≈ 69 µM)	50 µg/mL (≈ 138 µM)	12.5 µg/mL (≈ 34.5 µM)	25 µg/mL (≈ 69 µM)
CN1CCN(Nc2ncnc3[nH]cnc23)CC1	12.5 µg/mL (≈ 53.6 µM)	50 µg/mL (≈ 214 µM)	25 µg/mL (≈ 107 µM)	25 µg/mL (≈ 107 µM)	50 µg/mL (≈ 214 µM)	50 µg/mL (≈ 214 µM)
c1ccc(NCCNc2ncnc3c2ncn3C2CCCC2)cc1	12.5 µg/mL (≈ 38.8 µM)	50 µg/mL (≈ 155 µM)	25 µg/mL (≈ 77.5 µM)	50 µg/mL (≈ 155 µM)	50 µg/mL (≈ 155 µM)	50 µg/mL (≈ 155 µM)
c1ccc(NCCNc2ncnc3[nH]cnc23)cc1	3.12 µg/mL (≈ 12.3 µM)	50 µg/mL (≈ 197 µM)	50 µg/mL (≈ 197 µM)	25 µg/mL (≈ 98.3 µM)	50 µg/mL (≈ 197 µM)	50 µg/mL (≈ 197 µM)
CC(C)NCCNc1ncnc2c1ncn2C1CCCC1.Cl	25 µg/mL	50 µg/mL	25 µg/mL	50 µg/mL	25 µg/mL	50 µg/mL
C1=CC(CCNc2ncnc3c2ncn3C2CCCC2)CCC1 (configuration not stated)	12.5 µg/mL (≈ 40.1 µM)	25 µg/mL (≈ 80.3 µM)	50 µg/mL (≈ 161 µM)	25 µg/mL (≈ 80.3 µM)	12.5 µg/mL (≈ 40.1 µM)	25 µg/mL (≈ 80.3 µM)
CC(C)NCCNc1ncnc2c1ncn2Cc1ccc(F)cc1	25 µg/mL (≈ 76.1 µM)	50 µg/mL (≈ 152 µM)	50 µg/mL (≈ 152 µM)	50 µg/mL (≈ 152 µM)	50 µg/mL (≈ 152 µM)	50 µg/mL (≈ 152 µM)
CN1CCN(Nc2ncnc3c2ncn3C2CCCC2)CC1	25 µg/mL (≈ 82.9 µM)	50 µg/mL (≈ 166 µM)	25 µg/mL (≈ 82.9 µM)	50 µg/mL (≈ 166 µM)	50 µg/mL (≈ 166 µM)	50 µg/mL (≈ 166 µM)
Fc1ccc(CNc2ncnc3c2ncn3C2CCCC2)cc1	3.12 µg/mL (≈ 10 µM)	25 µg/mL (≈ 80.3 µM)	25 µg/mL (≈ 80.3 µM)	50 µg/mL (≈ 161 µM)	25 µg/mL (≈ 80.3 µM)	25 µg/mL (≈ 80.3 µM)
CC1(C)S[C@@H]2[C@H](NC(=O)[C@H](N)c3ccccc3)C(=O)N2[C@H]1C(=O)O [AMPICILLIN]		50 µg/mL (≈ 143 µM)	50 µg/mL (≈ 143 µM)	50 µg/mL (≈ 143 µM)	0.78 µg/mL (≈ 2.23 µM)	50 µg/mL (≈ 143 µM)
C1=CC(CCNc2ncnc3[nH]cnc23)CCC1 (configuration not stated)	6.25 µg/mL (≈ 25.7 µM)	50 µg/mL (≈ 205 µM)	25 µg/mL (≈ 103 µM)	25 µg/mL (≈ 103 µM)	50 µg/mL (≈ 205 µM)	50 µg/mL (≈ 205 µM)
COc1ccc(CNc2ncnc3c2ncn3C2CCCC2)c(OC)c1	12.5 µg/mL (≈ 35.4 µM)	50 µg/mL (≈ 141 µM)	25 µg/mL (≈ 70.7 µM)	25 µg/mL (≈ 70.7 µM)	50 µg/mL (≈ 141 µM)	50 µg/mL (≈ 141 µM)
CCN(CC)CCNc1ncnc2c1ncn2Cc1ccc(F)cc1	25 µg/mL (≈ 73 µM)	50 µg/mL (≈ 146 µM)	25 µg/mL (≈ 73 µM)	50 µg/mL (≈ 146 µM)	50 µg/mL (≈ 146 µM)	50 µg/mL (≈ 146 µM)
COc1ccc(CNc2ncnc3c2ncn3C2CCCC2)cc1	12.5 µg/mL (≈ 38.7 µM)	25 µg/mL (≈ 77.3 µM)	50 µg/mL (≈ 155 µM)	50 µg/mL (≈ 155 µM)	25 µg/mL (≈ 77.3 µM)	50 µg/mL (≈ 155 µM)
CCN(CC)CCNc1ncnc2c1ncn2C1CCCC1	50 µg/mL (≈ 165 µM)	50 µg/mL (≈ 165 µM)	25 µg/mL (≈ 82.7 µM)	50 µg/mL (≈ 165 µM)	50 µg/mL (≈ 165 µM)	50 µg/mL (≈ 165 µM)
CC1CCN(c2ncnc3c2ncn3C2CCCC2)CC1	12.5 µg/mL (≈ 43.8 µM)	50 µg/mL (≈ 175 µM)	50 µg/mL (≈ 175 µM)	50 µg/mL (≈ 175 µM)	50 µg/mL (≈ 175 µM)	50 µg/mL (≈ 175 µM)
CC1CCN(c2ncnc3[nH]cnc23)CC1	25 µg/mL (≈ 115 µM)	50 µg/mL (≈ 230 µM)	25 µg/mL (≈ 115 µM)	50 µg/mL (≈ 230 µM)	25 µg/mL (≈ 115 µM)	50 µg/mL (≈ 230 µM)
O=C(O)c1cn(C2CC2)c2cc(N3CCNCC3)c(F)cc2c1=O [CIPROFLOXACIN]		12.5 µg/mL (≈ 37.7 µM)	0.19 µg/mL (≈ 0.573 µM)		0.78 µg/mL (≈ 2.35 µM)	
CCn1c(NC2CCCC2)nc2c(N)ncnc21	12.5 µg/mL (≈ 50.7 µM)	50 µg/mL (≈ 203 µM)	25 µg/mL (≈ 101 µM)	50 µg/mL (≈ 203 µM)	50 µg/mL (≈ 203 µM)	50 µg/mL (≈ 203 µM)
Clc1ccc(CNc2ncnc3c2ncn3C2CCCC2)cc1	12.5 µg/mL (≈ 38.1 µM)	6.25 µg/mL (≈ 19.1 µM)	25 µg/mL (≈ 76.3 µM)	50 µg/mL (≈ 153 µM)	12.5 µg/mL (≈ 38.1 µM)	6.25 µg/mL (≈ 19.1 µM)
CCn1c(NCC(C)C)nc2c(N)ncnc21	25 µg/mL (≈ 107 µM)	50 µg/mL (≈ 213 µM)	50 µg/mL (≈ 213 µM)	50 µg/mL (≈ 213 µM)	50 µg/mL (≈ 213 µM)	50 µg/mL (≈ 213 µM)
Nc1ncnc2c1ncn2C1CCCC1	12.5 µg/mL (≈ 61.5 µM)	50 µg/mL (≈ 246 µM)	25 µg/mL (≈ 123 µM)	50 µg/mL (≈ 246 µM)	50 µg/mL (≈ 246 µM)	50 µg/mL (≈ 246 µM)
CCNc1nc2c(N)ncnc2n1C1CCCC1	6.25 µg/mL (≈ 25.4 µM)	50 µg/mL (≈ 203 µM)	50 µg/mL (≈ 203 µM)	50 µg/mL (≈ 203 µM)	25 µg/mL (≈ 101 µM)	50 µg/mL (≈ 203 µM)
CC1(C)S[C@@H]2[C@H](NC(=O)[C@H](N)c3ccccc3)C(=O)N2[C@H]1C(=O)OCOC(=O)[C@@H]1N2C(=O)C[C@H]2S(=O)(=O)C1(C)C [SULTAMICILLIN]		25 µg/mL (≈ 42 µM)	0.78 µg/mL (≈ 1.31 µM)	25 µg/mL (≈ 42 µM)	1.56 µg/mL (≈ 2.62 µM)	25 µg/mL (≈ 42 µM)
